Source: ChEMBL document CHEMBL2412990, “Synthesis and pharmacological evaluation of new N-phenylpiperazine derivatives designed as homologues of the antipsychotic lead compound LASSBio-579” (Eur J Med Chem, 2013)
Activity calls are given as the source filed them. The rule behind the calls is not given here.

Experiments:
Mus musculus [1] = experiment: Antipsychotic activity in CF1 mouse assessed as prevention of apomorphine-induced climbing behaviour at 0.1 to 10 mg/kg, ip administered 30 mins prior apomorphine challenge measured 5 to 30 mins post challenge; format: functional, organism-based
Method in brief: (§1)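 Adult male mice, 25–35 g, dosed i.p. at 10 ml/kg, then placed in wire-bar cages for 30 min. Apomorphine 4 mg/kg s.c. followed. Climbing was scored 0–4 for 1 min at 5, 10, 15, 20, 25 and 30 min; the climbing index is the sum of scores. n = 7–9. Analysed by one-way ANOVA with Newman-Keuls post hoc test.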

[2] = molecular target: Dopamine D2 receptor and Serotonin 2a receptor (D2 and 5HT2a) (Rattus norvegicus) (UniProt P61169+P14842); experiment: Selectivity ratio of Ki for dopamine D2 receptor in rat brain striatal membranes to Ki for 5HT2A receptor in rat brain cortical membranes; format: cell membranes; settings: Membrane
[3] = molecular target: 5-hydroxytryptamine receptor 2A (Rattus norvegicus, UniProt P14842); experiment: Displacement of [3H]-ketanserin from 5HT2A receptor in rat brain cortical membranes after 15 mins by liquid scintillation counting; format: cell membranes, Membrane
[4] = molecular target: T1, Adrenergic receptor alpha-2 (Rattus norvegicus, UniProt P22086+P19328+P22909); experiment: Displacement of [3H]-RX821002 from alpha2 adrenoreceptor in rat brain cortical membranes after 45 mins by liquid scintillation counting; format: cell membranes, Membrane
T1 sequence (P22086 whole entry): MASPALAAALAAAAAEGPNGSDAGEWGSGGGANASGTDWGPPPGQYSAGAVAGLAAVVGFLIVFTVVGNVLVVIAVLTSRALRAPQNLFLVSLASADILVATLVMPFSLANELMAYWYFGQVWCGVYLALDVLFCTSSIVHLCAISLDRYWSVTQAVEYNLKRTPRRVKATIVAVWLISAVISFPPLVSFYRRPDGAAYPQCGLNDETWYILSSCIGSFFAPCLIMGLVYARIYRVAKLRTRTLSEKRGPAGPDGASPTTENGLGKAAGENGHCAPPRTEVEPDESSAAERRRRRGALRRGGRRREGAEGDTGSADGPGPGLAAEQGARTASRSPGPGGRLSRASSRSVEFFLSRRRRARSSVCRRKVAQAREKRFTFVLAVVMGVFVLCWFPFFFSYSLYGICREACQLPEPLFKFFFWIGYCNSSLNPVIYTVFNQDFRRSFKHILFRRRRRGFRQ
T1 sequence (P19328 whole entry): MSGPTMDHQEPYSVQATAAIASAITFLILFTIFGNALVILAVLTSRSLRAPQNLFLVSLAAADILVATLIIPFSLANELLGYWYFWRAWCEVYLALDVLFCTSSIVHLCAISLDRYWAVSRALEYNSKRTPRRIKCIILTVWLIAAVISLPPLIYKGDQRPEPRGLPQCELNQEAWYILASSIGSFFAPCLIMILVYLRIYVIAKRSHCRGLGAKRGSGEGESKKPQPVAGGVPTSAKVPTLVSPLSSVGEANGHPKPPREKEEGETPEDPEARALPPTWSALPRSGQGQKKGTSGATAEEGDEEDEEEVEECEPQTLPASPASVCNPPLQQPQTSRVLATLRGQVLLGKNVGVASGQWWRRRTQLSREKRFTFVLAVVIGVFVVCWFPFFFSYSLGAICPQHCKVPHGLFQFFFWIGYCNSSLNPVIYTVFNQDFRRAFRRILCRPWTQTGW
T1 sequence (P22909 whole entry): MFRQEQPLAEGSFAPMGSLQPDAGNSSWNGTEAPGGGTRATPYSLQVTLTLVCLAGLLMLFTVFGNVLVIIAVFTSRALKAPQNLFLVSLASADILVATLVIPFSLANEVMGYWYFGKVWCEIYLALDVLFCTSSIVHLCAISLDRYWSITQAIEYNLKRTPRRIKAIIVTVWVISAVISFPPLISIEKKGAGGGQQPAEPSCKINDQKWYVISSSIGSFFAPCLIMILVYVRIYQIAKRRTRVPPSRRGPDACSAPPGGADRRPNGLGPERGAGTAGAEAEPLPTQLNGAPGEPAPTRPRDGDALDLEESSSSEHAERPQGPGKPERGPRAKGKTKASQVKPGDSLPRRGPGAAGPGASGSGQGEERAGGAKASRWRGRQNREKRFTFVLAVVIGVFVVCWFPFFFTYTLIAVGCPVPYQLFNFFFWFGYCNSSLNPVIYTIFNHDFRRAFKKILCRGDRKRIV

Mus musculus [5] = experiment: Toxicity in CF1 mouse assessed as reduction in locomotor activity measuring number of crossings at 10 mg/kg, ip administered 30 mins prior ketamine challenge measured for 20 mins post challenge; format: organism-based; design: dose 10 mg/kg, route intraperitoneal; settings: in vivo
[6] = molecular target: 5-hydroxytryptamine receptor 2A (Rattus norvegicus) (UniProt P14842); experiment: Antagonist activity at 5HT2A receptor in rat brain cortical membranes assessed as inhibition of [3H]-ketanserin binding to receptor after 15 mins by competition assay in presence of GTP; format: cell membranes
Method in brief: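 Rat cortical membranes, 150 µg protein, with 1 nM [3H]-ketanserin and 100 nM prazosin in 50 mM Tris-HCl pH 7.4, 37 °C, 15 min. Non-specific binding was defined with ketanserin. For the GTP shift, paired competition curves were run without and with guanylyl nucleotide (0.1 mM Gpp(NH)p or 1 mM GTP).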

Mus musculus [7] = experiment: Antipsychotic activity in ip dosed CF1 mouse assessed as prevention of apomorphine-induced climbing behaviour compound administered 30 mins prior apomorphine challenge measured 5 to 30 mins post challenge; format: functional, organism-based; method in brief: as §1
[8] = molecular target: T2, 5-hydroxytryptamine receptor 1A (Rattus norvegicus) (UniProt P19327); experiment: Partial agonist activity at 5HT1A receptor in rat brain hippocampal membranes assessed as inhibition of [3H]-8-OH-DPAT binding to receptor after 15 mins by competition assay; format: cell membranes
T2 sequence (whole entry): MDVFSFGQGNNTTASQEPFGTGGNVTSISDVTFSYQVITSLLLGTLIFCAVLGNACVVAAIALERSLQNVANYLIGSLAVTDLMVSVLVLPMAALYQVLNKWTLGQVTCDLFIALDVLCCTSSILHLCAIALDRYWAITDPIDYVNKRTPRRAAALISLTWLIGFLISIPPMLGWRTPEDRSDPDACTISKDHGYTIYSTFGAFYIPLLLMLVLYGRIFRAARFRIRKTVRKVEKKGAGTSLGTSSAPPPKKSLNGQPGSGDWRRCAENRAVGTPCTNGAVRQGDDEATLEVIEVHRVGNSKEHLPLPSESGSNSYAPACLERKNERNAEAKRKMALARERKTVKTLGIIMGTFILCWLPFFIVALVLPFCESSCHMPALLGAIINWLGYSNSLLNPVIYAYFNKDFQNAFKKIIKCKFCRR
Method in brief: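 Hippocampal membranes, 40 µg protein, incubated with 1 nM [3H]-8-OH-DPAT at 37 °C for 15 min under yellow light. Buffer was 50 mM Tris-HCl pH 7.4 with 1 mM CaCl2, 1 mM MnCl2 and pargyline. Non-specific binding was defined with 5-HT. Filters were soaked in 0.5% polyethyleneimine. IC50 came from nonlinear regression fitted with one or two sites. Ki by Cheng-Prusoff, using Kd from saturation experiments.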

Mus musculus [9] = experiment: Toxicity in CF1 mouse assessed as effect on locomotor activity measuring number of crossings at 1 to 3 mg/kg, ip administered 30 mins prior ketamine challenge measured for 20 mins post challenge; format: organism-based; design: dose 1-3 mg/kg, route intraperitoneal; settings: in vivo

Sequence of 5-hydroxytryptamine receptor 2A (P14842 whole entry): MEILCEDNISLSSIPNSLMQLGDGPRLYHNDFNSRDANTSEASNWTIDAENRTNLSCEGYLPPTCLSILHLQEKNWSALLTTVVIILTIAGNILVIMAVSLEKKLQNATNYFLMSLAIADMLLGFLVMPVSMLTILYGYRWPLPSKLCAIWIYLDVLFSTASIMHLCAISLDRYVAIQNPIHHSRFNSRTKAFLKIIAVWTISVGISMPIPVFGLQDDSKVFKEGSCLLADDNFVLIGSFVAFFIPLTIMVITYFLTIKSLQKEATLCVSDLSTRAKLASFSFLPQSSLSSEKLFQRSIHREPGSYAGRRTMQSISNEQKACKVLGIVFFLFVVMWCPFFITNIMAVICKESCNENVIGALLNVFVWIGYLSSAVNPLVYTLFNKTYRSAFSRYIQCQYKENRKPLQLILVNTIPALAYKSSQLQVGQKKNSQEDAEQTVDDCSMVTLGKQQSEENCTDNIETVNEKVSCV
Sequence of Dopamine D2 receptor and Serotonin 2a receptor (D2 and 5HT2a) (Rattus norvegicus) (P14842 whole entry, looked up): as the sequence (P14842 whole entry) above
Sequence of Dopamine D2 receptor and Serotonin 2a receptor (D2 and 5HT2a) (Rattus norvegicus) (P61169 whole entry, looked up): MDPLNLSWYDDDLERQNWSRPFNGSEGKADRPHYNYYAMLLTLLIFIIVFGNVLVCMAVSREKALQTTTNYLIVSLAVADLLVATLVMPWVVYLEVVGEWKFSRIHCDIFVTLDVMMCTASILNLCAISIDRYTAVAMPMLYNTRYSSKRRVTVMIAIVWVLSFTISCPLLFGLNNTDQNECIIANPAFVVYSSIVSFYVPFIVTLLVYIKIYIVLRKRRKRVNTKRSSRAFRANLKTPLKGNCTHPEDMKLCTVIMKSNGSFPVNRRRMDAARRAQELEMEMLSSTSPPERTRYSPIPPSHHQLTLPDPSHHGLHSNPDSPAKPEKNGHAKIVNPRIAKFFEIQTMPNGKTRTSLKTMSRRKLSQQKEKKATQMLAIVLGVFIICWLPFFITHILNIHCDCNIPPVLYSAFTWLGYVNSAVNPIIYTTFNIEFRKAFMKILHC
Sequence of 5-hydroxytryptamine receptor 2A (Rattus norvegicus) (P14842 whole entry): as the sequence (P14842 whole entry) above

| Compound | Ratio Ki [2] | Ki [3] [nM] | Ki [4] [nM] | inhibition [6] | inhibition [8] | Activity (Mus musculus [1]) | Activity (Mus musculus [5]) | Activity (Mus musculus [7]) | Activity (Mus musculus [9]) |
| --- | --- | --- | --- | --- | --- | --- | --- | --- | --- |
| Clc1ccc(-n2cc(CCCCN3CCN(c4ccccc4)CC3)cn2)cc1 | 0.4 | 650 | 610 | Active | Active | – | Toxic | Dose-dependent effect | Non-toxic |
| Clc1ccc(-n2cc(COCCCN3CCN(c4ccccc4)CC3)cn2)cc1 | – | 650 | 2800 | – | – | – | – | – | – |
| Clc1ccc(-n2cc(CCCN3CCN(c4ccccc4)CC3)cn2)cc1 | – | 600 | 1600 | – | – | – | – | – | – |
| Clc1ccc(-n2cc(CCCCCN3CCN(c4ccccc4)CC3)cn2)cc1 | – | 950 | 1400 | – | – | – | – | – | – |

The remaining compounds from weak to strong by Ki [3], led by results:

| Ratio Ki [2] | Ki [3] [nM] | Ki [4] [nM] | inhibition [6] | inhibition [8] | Compound | Activity (Mus musculus [1]) | Activity (Mus musculus [5]) | Activity (Mus musculus [7]) | Activity (Mus musculus [9]) |
| --- | --- | --- | --- | --- | --- | --- | --- | --- | --- |
| 0.056 | 6910 | 2500 | – | – | Clc1ccc(-n2cc(CN3CCN(c4ccccc4)CC3)cn2)cc1 | Active | – | – | – |
| – | 2490 | 2100 | – | – | Clc1ccc(-n2cc(COCCN3CCN(c4ccccc4)CC3)cn2)cc1 | – | – | – | – |
